The subject of one experiment is Enterococcus faecium. In words: In vitro antibacterial activity against Vancomycin-susceptible Enterococcus faecium BM4147.1. In kind it is functional. An outline of the steps:
(§1)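 MICs by NCCLS broth dilution guidelines, modified by adding 0.02% bovine serum albumin to the growth medium; purified, resynthesized compounds tested against the expanded bacterial panel.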

A further experiment has as its system Streptococcus pyogenes. In words: In vitro antibacterial activity against Streptococcus pyogenes (ATTC19615). In kind it is functional. An outline of the steps: as §1
The test system of experiment [1] is Staphylococcus aureus. In words: In vitro antibacterial activity against methicillin resistant Staphylococcus aureus (MRSA) ATCC 33591. In kind it is functional.
For experiment [2], the system named is Haemophilus influenzae. In words: In vitro antibacterial activity against Haemophilus influenzae (ATTC31517). The class given is functional. An outline of the steps: as §1
The test system of a further experiment is Escherichia coli. In words: In vitro antibacterial activity against Escherichia coli (A G100B). In kind it is functional. An outline of the steps:
as §1

In experiment [3] the test system is Staphylococcus aureus. In words: In vitro antibacterial activity against methicillin sensitive Staphylococcus aureus ATCC 25923. The class given is functional. An outline of the steps:
as §1

In experiment [4] the test system is Enterococcus faecalis. In words: In vitro antibacterial activity against Vancomycin-resistant Enterococcus faecalis ATCC 51299. In kind it is functional.
Another experiment concerns Streptococcus pneumoniae. In words: In vitro antibacterial activity against Streptococcus pneumoniae (ATTC49619). The class given is functional. An outline of the steps:
as §1

The test system of experiment [5] is Haemophilus influenzae. In words: In vitro antibacterial activity against Haemophilus influenzae (acr, LS-2). The class given is functional. An outline of the steps: as §1
Experiment [6] relates to Staphylococcus epidermidis. In words: In vitro antibacterial activity against Staphylococcus epidermidis (ATCC 12228). In kind it is functional. An outline of the steps: as §1
Experiment [7] deals with Enterococcus faecalis. In words: In vitro antibacterial activity against Vancomycin-resistant Enterococcus faecalis (ATTC51299).
Experiment [8] in a line: Inhibitory activity against elongation factor Tu (EF-Tu). In kind it is functional, Bacteria.

Values after ≈ are worked out from the molar mass of the structure shown. Some results are limits rather than exact numbers.

Turning to `CNC(=O)C[C@@H]1NC(=O)c2csc(n2)-c2ccc(-c3nc(COC(=O)N[C@@H](C)C(=O)O)cs3)nc2-c2csc(n2)-c2csc(n2)C(C(O)c2ccccc2)NC(=O)CNC(=O)c2nc(sc2COC)[C@H](C(C)C)NC(=O)c2nc1sc2C` (some centres not stated), the MIC in the experiment with Enterococcus faecium is 0.25 µg/mL (≈ 0.204 µM); against Streptococcus pyogenes it was 8 µg/mL (≈ 6.52 µM); in the experiment with Staphylococcus aureus [1], 0.5 µg/mL (≈ 0.408 µM); against Haemophilus influenzae [2], 16 µg/mL (≈ 13 µM); in the experiment on Escherichia coli, more than 16 µg/mL; against Staphylococcus aureus [3], 1 µg/mL (≈ 0.815 µM). Besides, the MIC with Enterococcus faecalis [4] was found to be 0.5 µg/mL (≈ 0.408 µM); in the experiment with Streptococcus pneumoniae, 4 µg/mL (≈ 3.26 µM); with Haemophilus influenzae [5] it was 1 µg/mL (≈ 0.815 µM); in [6], 2 µg/mL (≈ 1.63 µM).
On to `CNC(=O)C[C@@H]1NC(=O)c2csc(n2)-c2ccc(-c3nc(C(=O)N(C)CCCC(=O)O)cs3)nc2-c2csc(n2)-c2csc(n2)C(C(O)c2ccccc2)NC(=O)CNC(=O)c2nc(sc2COC)[C@H](C(C)C)NC(=O)c2nc1sc2C` (some centres not stated), for which the MIC against Enterococcus faecium is 0.125 µg/mL (≈ 0.102 µM); against Streptococcus pyogenes it was 4 µg/mL (≈ 3.27 µM); against Staphylococcus aureus [1], 0.25 µg/mL (≈ 0.204 µM); in the experiment with Haemophilus influenzae [2], 2 µg/mL (≈ 1.63 µM); against Escherichia coli, more than 16 µg/mL; in the experiment on Staphylococcus aureus [3], 0.5 µg/mL (≈ 0.408 µM). Moreover, the MIC is 0.25 µg/mL (≈ 0.204 µM) against Enterococcus faecalis [4], 2 µg/mL (≈ 1.63 µM) in the experiment with Streptococcus pneumoniae, 1 µg/mL (≈ 0.817 µM) with Haemophilus influenzae [5] and 1 µg/mL (≈ 0.817 µM) in experiment [6].
Turning to `CNC(=O)C[C@@H]1NC(=O)c2csc(n2)-c2ccc(-c3nc(COC(=O)N(C)CCCC(=O)O)cs3)nc2-c2csc(n2)-c2csc(n2)C(C(O)c2ccccc2)NC(=O)CNC(=O)c2nc(sc2COC)[C@H](C(C)C)NC(=O)c2nc1sc2C` (some centres not stated), the MIC is 0.5 µg/mL (≈ 0.399 µM) against Enterococcus faecium; more than 16 µg/mL in the experiment on Streptococcus pyogenes; 0.25 µg/mL (≈ 0.199 µM) in the experiment on Staphylococcus aureus [1]; 8 µg/mL (≈ 6.38 µM) in the experiment with Haemophilus influenzae [2]; more than 16 µg/mL in the experiment with Escherichia coli; 0.5 µg/mL (≈ 0.399 µM) against Staphylococcus aureus [3]. Besides, the MIC is 0.5 µg/mL (≈ 0.399 µM) in the experiment on Enterococcus faecalis [4], more than 16 µg/mL with Streptococcus pneumoniae, 2 µg/mL (≈ 1.59 µM) in the experiment with Haemophilus influenzae [5] and 0.5 µg/mL (≈ 0.399 µM) in experiment [6].
With `CNC(=O)C[C@@H]1NC(=O)c2csc(n2)-c2ccc(-c3nc(C(=O)NCC(O)CC(=O)O)cs3)nc2-c2csc(n2)-c2csc(n2)C(C(O)c2ccccc2)NC(=O)CNC(=O)c2nc(sc2COC)[C@H](C(C)C)NC(=O)c2nc1sc2C` (some centres not stated), the MIC in the experiment on Enterococcus faecium was 0.25 µg/mL (≈ 0.204 µM); against Streptococcus pyogenes, 1 µg/mL (≈ 0.815 µM); against Staphylococcus aureus [1] it was 0.25 µg/mL (≈ 0.204 µM); against Haemophilus influenzae [2], more than 16 µg/mL; against Escherichia coli, more than 16 µg/mL; against Staphylococcus aureus [3], 1 µg/mL (≈ 0.815 µM). Moreover, the MIC with Enterococcus faecalis [4] came to 0.25 µg/mL (≈ 0.204 µM); against Streptococcus pneumoniae it was 2 µg/mL (≈ 1.63 µM); with Haemophilus influenzae [5], 2 µg/mL (≈ 1.63 µM); in experiment [6] it was 2 µg/mL (≈ 1.63 µM).
On to `CNC(=O)C[C@@H]1NC(=O)c2csc(n2)-c2ccc(-c3nc(COC(=O)NCCCC(=O)O)cs3)nc2-c2csc(n2)-c2csc(n2)C(C(O)c2ccccc2)NC(=O)CNC(=O)c2nc(sc2COC)[C@H](C(C)C)NC(=O)c2nc1sc2C` (some centres not stated), for which the MIC with Enterococcus faecium was 0.06 µg/mL (≈ 0.0484 µM); in the experiment on Streptococcus pyogenes, 8 µg/mL (≈ 6.45 µM); with Staphylococcus aureus [1], 0.125 µg/mL (≈ 0.101 µM); in the experiment with Haemophilus influenzae [2], 16 µg/mL (≈ 12.9 µM); in the experiment with Escherichia coli, more than 16 µg/mL; against Staphylococcus aureus [3] it was 0.25 µg/mL (≈ 0.202 µM). Besides, the MIC with Enterococcus faecalis [4] turned out to be 0.125 µg/mL (≈ 0.101 µM); against Streptococcus pneumoniae, 2 µg/mL (≈ 1.61 µM); against Haemophilus influenzae [5] it was 4 µg/mL (≈ 3.22 µM); in experiment [6], 0.25 µg/mL (≈ 0.202 µM).
Turning to `CNC(=O)C[C@@H]1NC(=O)c2csc(n2)-c2ccc(-c3nc(COC(=O)NCCCCC(=O)O)cs3)nc2-c2csc(n2)-c2csc(n2)C(C(O)c2ccccc2)NC(=O)CNC(=O)c2nc(sc2COC)[C@H](C(C)C)NC(=O)c2nc1sc2C` (some centres not stated), the MIC against Enterococcus faecium was 0.125 µg/mL (≈ 0.0996 µM); in the experiment with Streptococcus pyogenes it was 4 µg/mL (≈ 3.19 µM); in the experiment with Staphylococcus aureus [1], 0.25 µg/mL (≈ 0.199 µM); against Haemophilus influenzae [2], 8 µg/mL (≈ 6.38 µM); against Escherichia coli, more than 16 µg/mL; against Staphylococcus aureus [3], 0.5 µg/mL (≈ 0.399 µM). In addition, the MIC against Enterococcus faecalis [4] was 0.5 µg/mL (≈ 0.399 µM); with Streptococcus pneumoniae it was 2 µg/mL (≈ 1.59 µM); in the experiment on Haemophilus influenzae [5], 2 µg/mL (≈ 1.59 µM); in experiment [6], 0.5 µg/mL (≈ 0.399 µM).
In the case of `CNC(=O)C[C@@H]1NC(=O)c2csc(n2)-c2ccc(-c3nc(COC(=O)N[C@H](C)C(=O)O)cs3)nc2-c2csc(n2)-c2csc(n2)C(C(O)c2ccccc2)NC(=O)CNC(=O)c2nc(sc2COC)[C@H](C(C)C)NC(=O)c2nc1sc2C` (some centres not stated), the MIC against Enterococcus faecium is 0.25 µg/mL (≈ 0.204 µM); with Streptococcus pyogenes it was 2 µg/mL (≈ 1.63 µM); in the experiment with Staphylococcus aureus [1], 0.5 µg/mL (≈ 0.408 µM); against Haemophilus influenzae [2], 16 µg/mL (≈ 13 µM); against Escherichia coli, more than 16 µg/mL; in the experiment on Staphylococcus aureus [3], 0.5 µg/mL (≈ 0.408 µM). Besides, the MIC turned out to be 1 µg/mL (≈ 0.815 µM) in the experiment with Enterococcus faecalis [4], 2 µg/mL (≈ 1.63 µM) with Streptococcus pneumoniae, 1 µg/mL (≈ 0.815 µM) with Haemophilus influenzae [5] and 2 µg/mL (≈ 1.63 µM) in experiment [6].
In the case of `CNC(=O)C[C@@H]1NC(=O)c2csc(n2)-c2ccc(-c3nc(COC(=O)NCC(O)CC(=O)O)cs3)nc2-c2csc(n2)-c2csc(n2)C(C(O)c2ccccc2)NC(=O)CNC(=O)c2nc(sc2COC)[C@H](C(C)C)NC(=O)c2nc1sc2C` (some centres not stated), the MIC against Enterococcus faecium is 0.5 µg/mL (≈ 0.398 µM); against Streptococcus pyogenes it was 8 µg/mL (≈ 6.37 µM); against Staphylococcus aureus [1], 0.5 µg/mL (≈ 0.398 µM); in the experiment on Haemophilus influenzae [2], more than 16 µg/mL; against Escherichia coli it was more than 16 µg/mL; with Staphylococcus aureus [3], 1 µg/mL (≈ 0.796 µM). Moreover, the MIC was determined as 1 µg/mL (≈ 0.796 µM) in the experiment with Enterococcus faecalis [4], 4 µg/mL (≈ 3.18 µM) against Streptococcus pneumoniae, 2 µg/mL (≈ 1.59 µM) in the experiment with Haemophilus influenzae [5] and 2 µg/mL (≈ 1.59 µM) in experiment [6].
As for `CNC(=O)C[C@@H]1NC(=O)c2csc(n2)-c2ccc(-c3nc(C4=N[C@H](C(=O)N5CCC[C@H]5C(N)=O)CO4)cs3)nc2-c2csc(n2)-c2csc(n2)C(C(O)c2ccccc2)NC(=O)CNC(=O)c2nc(sc2COC)[C@H](C(C)C)NC(=O)c2nc1sc2C` (some centres not stated), the MIC against Enterococcus faecium was 0.015 µg/mL (≈ 0.0116 µM); against Streptococcus pyogenes it was 0.125 µg/mL (≈ 0.0969 µM); against Enterococcus faecalis [7], 0.015 µg/mL (≈ 0.0116 µM); against Staphylococcus aureus [1], 0.03 µg/mL (≈ 0.0232 µM); against Haemophilus influenzae [2], more than 16 µg/mL; against Escherichia coli it was more than 16 µg/mL. The MIC was 0.03 µg/mL (≈ 0.0232 µM) against Staphylococcus aureus [3], 0.06 µg/mL (≈ 0.0465 µM) against Streptococcus pneumoniae, more than 16 µg/mL in the experiment on Haemophilus influenzae [5] and 0.03 µg/mL (≈ 0.0232 µM) in experiment [6]. Moreover, in experiment [8], the IC50 (as a rule, the point on the concentration scale where inhibition reaches its midpoint) was 5 nM.
On to `CN[C@H](CC(C)C)C(=O)N[C@H]1C(=O)N[C@@H](CC(N)=O)C(=O)N[C@H]2C(=O)N[C@H]3C(=O)N[C@H](C(=O)N[C@H](C(=O)O)c4cc(O)cc(O)c4-c4cc3ccc4O)[C@H](O)c3ccc(c(Cl)c3)Oc3cc2cc(c3O[C@@H]2O[C@H](CO)[C@@H](O)[C@H](O)[C@H]2O[C@H]2C[C@](C)(N)[C@H](O)[C@H](C)O2)Oc2ccc(cc2Cl)[C@H]1O` [VANCOMYCIN], for which the MIC against Streptococcus pyogenes is 0.25 µg/mL (≈ 0.173 µM); in the experiment with Haemophilus influenzae [2] it was more than 16 µg/mL; against Escherichia coli it was more than 16 µg/mL; in the experiment with Enterococcus faecalis [4], more than 16 µg/mL; in the experiment with Streptococcus pneumoniae, 0.125 µg/mL (≈ 0.0863 µM); in the experiment with Haemophilus influenzae [5], more than 16 µg/mL.

Values taken from ChEMBL document CHEMBL1144979, “Combinatorial modification of natural products: synthesis and in vitro analysis of derivatives of thiazole peptide antibiotic GE2270 A: A-ring modifications” (Bioorg Med Chem Lett, 2003).
